The whole screen tested about 2,500 compounds, of which about 460 (18%) were called active.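 The calls were made as follows: active = mean activation above a cutoff of low control average plus 3 SD from the earlier screen (cut at about 12% in these data); inactive = the rest.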 Not all results are given here.
assay: compound fluorescence interference without thin filaments, confirmation, artefact control for cardiac RTF calcium sensitizer project, biochemical (AID 504382); conditions: IANBD fluorescence interference counterscreen, buffer, EC20 Ca2+; at 7.2 µM; active compounds read high; scaled: EC20 calcium 0, EC100 calcium 100
Procedure, shortened: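 Technique: fluorescence, 480/540 nm / Medium: MOPS-based buffer with KCl, MgCl2, EGTA, NTA, DTT, pH 7.2 / Probe or stimulus: calcium at EC20 level, 0.472 mM final / Repeats: triplicate wells per compound / Times: 15 min compound exposure at 25 °C / Measure: compound fluorescence interference relative to control well signal range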

Compound	fluorescence artifact activation
Cc1cccc(/C=N/n2c(-c3ccncc3)n[nH]c2=S)c1	7.13% (inactive)
CC(C)(C)NC(=O)CSc1nnc(-c2ccccn2)n1-c1ccccc1	0.09% (inactive)
COc1ccc(OC)c(/C=C2\N=C(c3ccccc3)OC2=O)c1	8.78% (inactive)
CN(C)c1ccc(/C=N/N(CCO)C2=NS(=O)(=O)c3ccccc32)cc1	0.26% (inactive)
CN(C)c1ccc(/C=C2\CCC/C(=C\c3ccccc3)C2=O)cc1	0.02% (inactive)
COCCNC(=O)/C(C#N)=C/c1ccc(N2CCOCC2)o1	-0.05% (inactive)
CCN(CC)c1ccc2cc(-c3nc4ccccc4n3C)c(=O)oc2c1	0.12% (inactive)
CCN(CC)C1=CC2=CC(=C(C#N)C#N)CCC2CC1 (stereo not given)	0.13% (inactive)
CCC(=O)N(C)CCc1cc2c(c(OC)c1/C=N/NC(=O)c1ccc(Br)cc1)OCO2	0.24% (inactive)
CC(=O)Nc1ccc(Nc2c3c4c(cccc4n(C)c2=O)C(=O)c2ccccc2-3)cc1	5.51% (inactive)
CC(=O)c1ccc(NC(=O)CN2C(=O)/C(=C/C=C/c3ccccc3)SC2=S)cc1	0.03% (inactive)
Cc1ccc(N=Cc2sc(O)c3ccccc23)c(C)c1	0.06% (inactive)
COc1cc(OC)c(C(=O)NC2CCCCCC2)cc1OC	-0.01% (inactive)
O=C(O)/C=C/C(=O)NCc1csc2ccccc12	94.3% (active)
Cc1cc(/C=C2\NC(=S)N(C)C2=O)ccc1N1CCCC1	2.17% (inactive)
O=c1cc2c(c(-c3ccccc3)n1Cc1ccccc1)[C@H](CCO)NC2	0.32% (inactive)
COC(=O)C1=C(O)/C(=C\c2ccc(CNS(=O)(=O)c3ccc(Cl)cc3)o2)N=C1C	0.18% (inactive)
Cc1cccc2cc3c(N)c(C(=O)N4CCc5ccccc54)sc3nc12	-0.06% (inactive)
O=C(NCc1nnc(SCC(=O)N2CCCCCC2)o1)c1ccco1	8.13% (inactive)
Cc1c(C(=O)NC2CC2)oc2ccccc12	0.04% (inactive)
Cc1ccc(C(=O)NCC(=O)OCC(=O)c2ccc(Cl)s2)cc1	77.8% (active)
COCCCn1c(=O)/c(=C\c2cccc(OC)c2OC)s/c1=C(/C#N)C(=O)Nc1ccc(C(=O)O)cc1	2.82% (inactive)
CCN(CC)c1ccc(NC(=S)Nc2ccc(F)cc2)cc1	0.1% (inactive)

Compound	fluorescence artifact activation
O=C(NCc1ccc(Cl)cc1)C1CCN(c2cnccn2)CC1	16% (active)
O=C(CSc1nc2ccccc2s1)NNC(=S)Nc1ccccc1	193% (active)
CC1(C)CC(=O)C2=C(C1)OC(N)=C(C#N)[C@@H]2c1ccccc1[N+](=O)[O-]	7.58% (inactive)
O=C1c2c(O)cc(O)cc2O[C@@]12c1c(cc(O)c3c1O[C@H](c1ccc(O)cc1)[C@@H](O)C3)O[C@@H]2c1ccc(O)cc1	0% (inactive)
COc1ccc2nc(-c3ccccn3)[nH]c2c1	20.2% (active)
O=C1CC(/C=C/c2ccco2)=Nc2ccccc2N1	0.39% (inactive)
Cc1ccc(OCCCC(=O)NC2CCCCC2)cc1	0% (inactive)
COC(=O)C[n+]1cccc2ccccc21	81.3% (active)
CCCN(CCC)c1nc2c(C)cccn2c(=O)c1/C=C1/SC(=S)N(Cc2ccco2)C1=O	0.05% (inactive)
CCn1c(=O)c(C(=O)CN2CCCc3ccccc32)c(N)n(Cc2ccccc2)c1=O	15.2% (active)
COc1ccc(CNC(=O)c2cc3c(s2)CS(=O)C3)cc1 (stereo not given)	0.1% (inactive)
CC(C)(C)c1cc[n+](-c2[nH]c(=O)sc2/C=N/NC([S-])=Nc2ccccc2)cc1	1.92% (inactive)
NC(=O)c1c(NC(=O)c2ccccc2)sc2c1CCN(Cc1ccccc1)C2	37.1% (active)
Cc1cccc(NC(=O)CSc2nnc(CSc3nc(C)cc(C)n3)n2Cc2ccco2)c1	1.92% (inactive)
CN1c2ccccc2C(O)=C(C(=S)Nc2ccc(F)c(Cl)c2)S1(=O)=O	13.6% (active)
CCN1/C(=C/c2ccc3cc(C)ccc3[n+]2CC)Sc2cc(C)ccc21	0.41% (inactive)
COc1ccccc1CNC(=O)COC(=O)c1cccc(S(=O)(=O)N2CCOCC2)c1	0.16% (inactive)
CSc1nc2ccccc2n1CC(=O)Nc1c(C)cccc1C	2.26% (inactive)
CCOc1ccc(NC(=O)/C(C#N)=C\c2ccc(N3CCCC3)c(C)c2)cc1	0.15% (inactive)
Cc1ccc(N/C=C2/Sc3ccccc3NC2=O)cc1	0.14% (inactive)
Cc1ccc(C(=O)NN2C(=O)/C(=C/c3cn(C)c4ccccc34)SC2=S)cc1	7.41% (inactive)
N#C/C(=C\c1ccc(N2CCOCC2)o1)C(=O)N1CCOCC1	0.05% (inactive)
